Hits are enriched below; roughly 1.7% of the tested compounds scored in any of these assays.
SUMO1 PPI mod = alters human SUMO1 binding to SIM partners; P63165; SUMO1 binding to a labelled peptide, TR-FRET, 1 h; inhibition, % at 20 µM; actives 0.33% (n = 360,000); in the data active = inhibition above about 37%
Target sequence (P63165 whole entry, looked up): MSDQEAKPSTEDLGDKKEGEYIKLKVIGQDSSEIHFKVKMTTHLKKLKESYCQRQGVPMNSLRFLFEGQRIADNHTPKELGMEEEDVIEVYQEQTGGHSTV
DNMT1 inh = DNMT1 (human) enzyme inhibition; actives 0.83% (n = 360,000); inhibition (reported as % activation of signal), % at 10 µM; P26358; DNMT1 molecular beacon, Hinp1I cleavage, fluorescence; in the data active = inhibition above about 50%
LMPTP block = blocks human LMPTP phosphatase; P24666; recombinant LMPTP-A, OMFP fluorogenic substrate, fluorescence intensity; inhibition, % at 20 µM; actives 0.22% (n = 360,000);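 active = compounds that cut the enzyme signal by at least half of the control window in the single-dose screen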
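Test system: LMPTP-A phosphatase enzyme; input: 0.625 nM LMPTP-A final; reagent: OMFP substrate, 400 µM final; compound dosing: 20 µM single dose, 3% DMSO; incubation: 50 min dark incubation at room temperature; measured by: endpoint fluorescence intensity from OMFP dephosphorylation; measure: % inhibition relative to no-enzyme and uninhibited control wells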
Scp-1 inhibitor = Scp-1 (human) phosphatase inhibition. Q9GZU7. Recombinant Scp1, phosphopeptide, malachite green phosphate absorbance. inhibition, % at 20 µM. actives 0.88% (n = 340,000). AID 493091;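 active = inhibition above about 50% at 20 µM, limit read from the data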
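Material – SCP-1 phosphatase catalytic domain, residues 76-261 · Buffer or medium – Acidic Tris acetate buffer with magnesium and detergent · Also added – Phospho 17-mer peptide substrate · Compound – single 20 µM dose, 1% DMSO · Times – 45 min room-temperature reaction, 5 min colour, 30 min stabiliser · Technique – Phosphate-binding colour reagent, absorbance read at 630 nm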
STEP inh = STEP (human) phosphatase inhibition | actives 0.25% (n = 360,000) | inhibition, % at 20 µM | recombinant STEP, OMFP fluorogenic substrate, fluorescence | P54829;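 active = inhibition at 20 µM, scaled per plate between control wells, above about 37%, limit read from the data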
Target sequence (P54829 whole entry, looked up): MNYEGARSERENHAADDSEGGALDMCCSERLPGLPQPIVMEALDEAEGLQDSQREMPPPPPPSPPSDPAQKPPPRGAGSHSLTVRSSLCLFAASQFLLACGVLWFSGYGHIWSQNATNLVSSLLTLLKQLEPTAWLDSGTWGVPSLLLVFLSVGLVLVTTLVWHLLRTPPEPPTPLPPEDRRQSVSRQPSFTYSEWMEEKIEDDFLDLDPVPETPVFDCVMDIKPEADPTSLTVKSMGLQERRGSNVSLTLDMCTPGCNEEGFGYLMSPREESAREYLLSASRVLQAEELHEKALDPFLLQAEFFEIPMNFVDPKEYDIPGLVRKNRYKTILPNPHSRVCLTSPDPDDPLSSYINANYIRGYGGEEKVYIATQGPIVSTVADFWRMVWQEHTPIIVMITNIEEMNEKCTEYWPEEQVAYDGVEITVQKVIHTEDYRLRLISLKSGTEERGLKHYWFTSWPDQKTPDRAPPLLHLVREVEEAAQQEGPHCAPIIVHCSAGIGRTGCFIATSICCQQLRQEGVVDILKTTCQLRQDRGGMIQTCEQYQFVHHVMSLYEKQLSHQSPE
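Material: STEP (striatal-enriched tyrosine phosphatase) enzyme, cell-free | Medium: 50 mM Bis-Tris pH 6.0 with 2.5 mM DTT and 0.005% Tween 20 | Read-out: Percent inhibition scaled to no-enzyme and uninhibited-enzyme controls, plate-pattern corrected | Signal: Fluorescence read at 480 nm ex / 540 nm em | Times: 20 min reaction, room temperature, in the dark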
Beacon interf DR = counter-screen for DNMT1 inhibitors: spectral interference, dose response | shares compounds with DNMT1 inh | molecular beacon fluorescence | IC50, µM | 200 tested, under 10 active; call rule not given here
DNMT1 inh conf = confirmation of human DNMT1 inhibitors | actives 8% (n = 2,300) | inhibition, % at 10 µM | shares compounds with DNMT1 inh | DNMT1 molecular beacon HinP1I cleavage, fluorescence | AID 602385;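 active = average inhibition of at least 30% in the single-concentration confirmation test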
Beacon interf = counter-screen for DNMT1 inhibitors: spectral interference; shares compounds with DNMT1 inh; DNMT1 molecular beacon spectral interference counterscreen, fluorescence 485/520; activation (fluorescence interference), % at 10 µM; actives 1% (n = 2,300);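 active = activation of at least 30% at 10 µM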;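 also: DNMT1 catalytic domain with a HinP1I cleavage step and a FAM/dabcyl DNA beacon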
Large screens that a line does not name were inactive (follow-up assays come after a bar, where shown).

COc1ccc(-c2nc3ccc(Cl)cn3c2Cc2ccsc2)cc1OC	none (no result: Scp-1 inhibitor)
CCc1ccccc1NC(=O)CN(C)C(=O)c1cc(C2CC2)nc2c1cnn2C(C)C	none
O=C(O)C1Oc2cc3ccccc3cc2O1	DNMT1 inh 55 | DNMT1 inh conf inactive | Beacon interf inactive
O=c1[nH]c(C(Cl)Cl)nc2sc3c(c12)CCN(Cc1ccccc1)C3	DNMT1 inh 86.6, LMPTP block 77.0 | DNMT1 inh conf inactive | Beacon interf inactive
CCCS(=O)(=O)NC(=O)C1(C)CCCN(C(=O)/C=C/c2ccccc2)C1 (stereo unspecified)	none (no result: Scp-1 inhibitor)
CCOC(=O)CN1C(=O)N[C@@H](c2ccc(Br)cc2)C(C(=O)OC)=C1C	none
CCN(CC)c1ccc2cc(C(N)=O)c(=O)oc2c1	none
O=[N+]([O-])c1ccc(/C=C/c2ccc3cccc(O)c3n2)cc1	DNMT1 inh 66.6 | DNMT1 inh conf inactive | Beacon interf inactive
Cc1ccccc1NC(=O)COC(=O)c1ccc(CSc2ccc(Cl)cc2)cc1	DNMT1 inh 52 | DNMT1 inh conf inactive | Beacon interf inactive
COc1ccc(/C=N/NC(=O)c2nc(Cl)c(Cl)c(N)c2Cl)cc1COc1ccc(F)cc1F	DNMT1 inh 53 | DNMT1 inh conf inactive | Beacon interf inactive
COc1ccccc1N1CCN(/N=C/c2ccc(Cl)c([N+](=O)[O-])c2)CC1	DNMT1 inh 99 | Beacon interf DR inactive | DNMT1 inh conf 35 | Beacon interf inactive
O=C1NC(=O)C2(N1)C(=O)c1cccc3cccc2c13 (stereo unspecified)	DNMT1 inh 92 (no result: Scp-1 inhibitor) | DNMT1 inh conf 49 | Beacon interf 70
Cc1nnsc1-c1c(C(=O)N2CCOCC2)c(C)nn1-c1ccccc1	none
Cc1ccc(C)c(/C(O)=C2/C(=O)C(=O)N(CCN3CCOCC3)C2c2ccco2)c1 (stereo unspecified)	DNMT1 inh 83 | DNMT1 inh conf inactive | Beacon interf inactive
O=C(C1COc2ccccc2O1)N1CCc2ccccc21 (stereo unspecified)	DNMT1 inh 57.8, Scp-1 inhibitor 74.0 | DNMT1 inh conf inactive | Beacon interf inactive
CCOC(=O)c1ccc(NC(=O)c2ccccc2)cc1	none
Cc1ccc(/C=C(\C#N)C(=O)NCC2CCCO2)o1 (stereo unspecified)	none
COc1cccc(CC(=O)N(CCC2=CCCCC2)c2c(N)n(Cc3ccccc3)c(=O)[nH]c2=O)c1	none
O=C(Nc1cc([N+](=O)[O-])ccc1C(=O)NCCN1CCOCC1)c1ccccc1	none
Cc1cc(O)cc2c1C(=O)/C(=C/c1ccco1)O2	DNMT1 inh 64.8 | DNMT1 inh conf inactive | Beacon interf inactive
O=C(Nc1ccc(Cl)cc1)c1csc(COCCO)n1	none (no result: Scp-1 inhibitor)
NC1=C(c2ccc([N+](=O)[O-])cc2)C(=O)CO1	none
O=C(COC(=O)c1cc(-c2ccco2)nc2ccccc12)NCc1ccc2c(c1)OCO2	DNMT1 inh 77 | DNMT1 inh conf inactive | Beacon interf inactive
O=C(O)CN1C(=O)/C(=C\c2cc(Br)ccc2OCc2ccccc2Cl)SC1=S	DNMT1 inh 65 | Beacon interf DR inactive | DNMT1 inh conf 71 | Beacon interf inactive
O=S(=O)(Nc1ccc(-c2ccc(N3CCOCC3)nn2)cc1)c1ccc(Cl)c(Cl)c1	DNMT1 inh 83.3 | DNMT1 inh conf inactive | Beacon interf inactive
CCC1(C)COC(C)(CC(=O)NNC(=O)Nc2ccccc2)OC1 (stereo unspecified)	DNMT1 inh 81 | DNMT1 inh conf inactive | Beacon interf inactive
Cc1ccc(S(=O)(=O)N(C)c2ccc(OC(C)C(=O)N(C)c3ccccc3)cc2)cc1 (stereo unspecified)	DNMT1 inh 79 | DNMT1 inh conf inactive | Beacon interf inactive
O=C(C[C@H]1C[C@H](C(=O)N2CCCCC2)[C@@]2(CCc3ccccc3)c3[nH]c4ccc(Cl)cc4c3CCN2C1=O)NCCC1=CCCCC1	DNMT1 inh 61 | DNMT1 inh conf inactive | Beacon interf inactive
O=C(NN1C(=O)C2CC=C(Cl)CC2C1=O)c1ccncc1 (stereo unspecified)	DNMT1 inh 58.3 | DNMT1 inh conf inactive | Beacon interf inactive
COc1ccc2[nH]c(C)c(-c3csc(N)n3)c2c1	DNMT1 inh 82 | DNMT1 inh conf inactive | Beacon interf inactive
CN(c1ccccc1)c1ccc(/C=C(/CCC(=O)O)c2nc3ccccc3s2)cc1[N+](=O)[O-]	SUMO1 PPI mod 39, DNMT1 inh 85 | Beacon interf DR inactive | DNMT1 inh conf inactive | Beacon interf inactive
Cn1ncc(N=Cc2c(O)ccc3ccccc23)c1C(=O)Nc1cccc(Cl)c1	DNMT1 inh 51 | DNMT1 inh conf inactive | Beacon interf inactive
COc1ccc(NC(=O)CCCC(=O)OCC(F)(F)C(F)F)cc1	DNMT1 inh 75 | DNMT1 inh conf inactive | Beacon interf inactive
O=C(CCS(=O)(=O)c1ccccc1)N(CCCN1CCOCC1)c1nc2ccc(F)cc2s1	none (no result: Scp-1 inhibitor)
COCCN(Cc1cc2ccc(C)cc2[nH]c1=O)S(=O)(=O)c1ccccc1	none
COc1ccc(NC(=O)C2CCC(C(C)(C)C)CC2)cc1S(=O)(=O)N1CCOCC1 (stereo unspecified)	none
O=C(CN1C(=O)NC2(CCCC2)C1=O)N1CCN(S(=O)(=O)c2ccc(Cl)c(C(F)(F)F)c2)CC1	none
O=C(NCc1ccccn1)C(=O)NCC1OCCN1S(=O)(=O)c1ccc([N+](=O)[O-])cc1 (stereo unspecified)	none
COc1ccccc1C1=NC(c2ccc(F)cc2)N=C1C (stereo unspecified)	DNMT1 inh 74 | DNMT1 inh conf inactive | Beacon interf inactive
O=C(CSC1=NS(=O)(=O)c2cc(F)ccc2N1)NCCc1ccccc1	none
CC(=O)Nc1ccc(S(=O)(=O)N2CCN(c3cc(C)nc4ccccc34)CC2)cc1	none
CC(=O)NCCNc1nc2cc(-c3ccc(C)cc3)sc2c(=O)n1C	none (no result: Scp-1 inhibitor)
Cc1ccccc1N1CCN(C(=S)c2ccc(-c3ccc([N+](=O)[O-])cc3)o2)CC1	none
